In experiment [1] the test system is Nakaseomyces glabratus. Kind of experiment: Antifungal activity against Candida glabrata ATCC 48435 at 125 ug/ml after 48 to 72 hrs by broth microdilution method. The experiment is classed as functional, organism-based. A digest of the protocol: (§1)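 Broth microdilution per NCCLS. Inocula come from 5–7 colonies on YM agar, suspended in sterile water and adjusted to 0.5 McFarland at 530 nm (stock 1×10⁶–5×10⁶ cells/mL), then diluted 1:50 in HEPES-buffered RPMI 1640. Compounds in DMSO (final ≤1%) are added as a 10-fold dilution into the suspension. Plates run 48–72 h at 35 °C, humid. Growth is scored visually; the endpoint is ≥80% reduction versus drug-free wells.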
(In general: Dilution methods test growth across graded concentrations, often in twofold steps.)

Experiment [2] deals with Candida albicans. The experiment in a line: Antifungal activity against Candida albicans ATCC 10231 at 125 ug/ml after 48 to 72 hrs by broth microdilution method. The experiment is classed as functional, organism-based. A digest of the protocol:
as §1

Experiment [3] deals with Candida albicans. Kind of experiment: Antifungal activity against Candida albicans ATCC 10231 after 48 to 72 hrs by broth microdilution method. The experiment is classed as functional. A digest of the protocol:
(§2)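 Broth microdilution per NCCLS. Organisms were subcultured on Sabouraud agar. Inoculum was 5–7 colonies from YM agar in sterile water, adjusted to 0.5 McFarland at 530 nm (1–5×10⁶ cells/mL stock), held 30 min at RT, then diluted 1:50 in HEPES-buffered RPMI 1640. DMSO stocks were twofold-diluted, with final DMSO ≤1%. Plates ran 48–72 h at 35 °C, humid. MIC is the lowest concentration giving ≥80% growth reduction vs drug-free wells, scored visually. Fluconazole or amphotericin B ran as drug control.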

In experiment [4] the test system is Nakaseomyces glabratus. The experiment in a line: Antifungal activity against Candida glabrata ATCC 48435 after 48 to 72 hrs by broth microdilution method. Format: functional. A digest of the protocol:
as §2

Converted amounts (≈) assume the structure as drawn. The source made the active and inactive calls.

On to `CC(=O)C1C(=O)NC(=O)N(c2ccccc2)C1=O` (configuration not stated), for which the outcome with Nakaseomyces glabratus [1] and in the experiment on Candida albicans [2] was inactive.
Take `CN1C(=O)C(C(=O)c2cccnc2)C(=O)N(C)C1=O`: the result with Nakaseomyces glabratus [1] and in the experiment on Candida albicans [2] was inactive.
In the case of `O=C1NC(=O)C(Cc2ccccc2)(Cc2ccccc2)C(=O)N1`, the result with Nakaseomyces glabratus [1] and with Candida albicans [2] was inactive.
For `COc1ccc(C(=O)C2C(=O)N(C)C(=O)N(C)C2=O)cc1`, the outcome in the experiment with Nakaseomyces glabratus [1] and with Candida albicans [2] was inactive.
What is called MIC80 is an inhibitory concentration at the 80% level, which refers to growth in some studies and to a panel of isolates in others. Take `CN1C(=O)C(/C(=N/Nc2ccc(C(=O)O)cc2)c2ccccc2)C(=O)N(C)C1=O`: the MIC80 entry with Candida albicans [3] and in the experiment on Nakaseomyces glabratus [4] was “inactive” each time.
As for `C/C(=N\NS(=O)(=O)c1ccc(C)cc1)C1C(=O)NC(=O)NC1=O`, the MIC80 result in the experiment on Candida albicans [3] and in the experiment on Nakaseomyces glabratus [4] was “inactive” each time.
In the case of `CN1C(=O)C(/C=N/c2ccc(-c3ccccc3)cc2)C(=O)N(C)C1=O`, the MIC80 result in the experiment on Candida albicans [3] and in the experiment on Nakaseomyces glabratus [4] was “inactive” throughout.
`CN1C(=O)C(/C=N/c2ccc(O)cc2)C(=O)N(C)C1=O`: the MIC80 entry with Candida albicans [3] and with Nakaseomyces glabratus [4] was “inactive” each time.
`C/C(=N\c1ccccc1)C1C(=O)NC(=O)NC1=O`: the MIC80 entry in the experiment on Candida albicans [3] and in the experiment on Nakaseomyces glabratus [4] was “inactive” each time.
On to `C/C(=N\N)C1C(=O)N(C)C(=O)N(C)C1=O`, for which the MIC80 entry with Candida albicans [3] and in the experiment with Nakaseomyces glabratus [4] was “inactive” each time.
Turning to `CN1C(=O)C(/C(=N/Nc2ccc([N+](=O)[O-])cc2[N+](=O)[O-])c2ccc(O)cc2)C(=O)N(C)C1=O`, the MIC80 result with Candida albicans [3] and in the experiment with Nakaseomyces glabratus [4] was “inactive” in each case.
Turning to `C/C(=N\Nc1ccc([N+](=O)[O-])cc1[N+](=O)[O-])C1C(=O)N(C)C(=O)N(C)C1=O`, the MIC80 entry with Candida albicans [3] and in the experiment on Nakaseomyces glabratus [4] was “inactive” throughout.
With `CN1C(=O)C(/C=N/c2cccc(O)c2)C(=O)N(C)C1=O`, the MIC80 entry with Candida albicans [3] and in the experiment with Nakaseomyces glabratus [4] was “inactive” throughout.
In the case of `O=C1NC(=O)C(=Cc2ccc(O)cc2)C(=O)N1`, the MIC80 entry with Candida albicans [3] and in the experiment on Nakaseomyces glabratus [4] was “inactive” throughout.
Turning to `CN1C(=O)C(=Cc2ccc(O)cc2O)C(=O)N(C)C1=O`, in the experiment with Candida albicans [3], the MIC80 result was “inactive”. Also, in the experiment with Nakaseomyces glabratus [4], the MIC80 worked out at 2 µg/mL (≈ 7.24 µM).
As for `C/C(=N\NC(=O)c1ccc([N+](=O)[O-])cc1)C1C(=O)N(C)C(=O)N(C)C1=O`, the MIC80 entry with Candida albicans [3] and in the experiment on Nakaseomyces glabratus [4] was “inactive” throughout.
For `CN1C(=O)C(/C=N/c2ccccn2)C(=O)N(C)C1=O`, the MIC80 result with Candida albicans [3] and with Nakaseomyces glabratus [4] was “inactive” in each case.
On to `COc1ccc(/N=C/C2C(=O)N(C)C(=O)N(C)C2=O)cc1`, for which the MIC80 entry with Candida albicans [3] and in the experiment on Nakaseomyces glabratus [4] was “inactive” throughout.
In the case of `CN1C(=O)C(=Cc2ccc(O)cc2)C(=O)N(C)C1=O`, the MIC80 result with Candida albicans [3] and in the experiment on Nakaseomyces glabratus [4] was “inactive” in each case.
For `COc1ccc(/N=C(\C)C2C(=O)NC(=O)NC2=O)cc1`, the MIC80 result in the experiment with Candida albicans [3] and with Nakaseomyces glabratus [4] was “inactive” in each case.
For the compound `C/C(=N\c1ccc(O)cc1)C1C(=O)NC(=O)NC1=O`, the MIC80 entry in the experiment with Candida albicans [3] and with Nakaseomyces glabratus [4] was “inactive” in each case.
`CN1C(=O)C(/C=N/N)C(=O)N(C)C1=O`: the results for the MIC80 in the experiment with Candida albicans [3] and in the experiment on Nakaseomyces glabratus [4] were 125 µg/mL (≈ 631 µM) and 16 µg/mL (≈ 80.7 µM), respectively.
The like results for `CN1C(=O)C(/C=N/n2cnnc2)C(=O)N(C)C1=O` were, in that order, “inactive” and “inactive”.
As to `C/C(=N\NC(=O)c1ccc([N+](=O)[O-])cc1)C1C(=O)NC(=O)NC1=O`, in the experiment with Candida albicans [3], the MIC80 entry is “inactive”. The compound further showed an MIC80 in the experiment on Nakaseomyces glabratus [4] of 125 µg/mL (≈ 375 µM).
As to `O=C1NC(=O)C(/C=N/c2ccc(-c3ccccc3)cc2)C(=O)N1`, the MIC80 result with Candida albicans [3] and in the experiment on Nakaseomyces glabratus [4] was “inactive” in each case.
In the case of `C/C(=N\CCCCCC(=O)O)C1C(=O)NC(=O)NC1=O`, the MIC80 result with Candida albicans [3] and with Nakaseomyces glabratus [4] was “inactive” in each case.

(Values after ChEMBL document CHEMBL3102843, “Synthesis and antifungal activity of substituted 2,4,6-pyrimidinetrione carbaldehyde hydrazones” (Bioorg Med Chem, 2014).)
